# Assay results as given in ChEMBL document CHEMBL1125745, “Unsaturated and carbocyclic nucleoside analogues: synthesis, antitumor, and antiviral activity” (J Med Chem, 1991).
# Key:
# MC-38 [1] = experiment: Cytotoxicity was evaluated against C38 solid tumor of mouse at 500 ug/disk.; assay type: functional; design: unit not given beside the values
# Method in brief: (§1)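 Disk zone assay: analogue dilutions on 6.5 mm paper disks were placed on dishes with a 0.8% agar bottom layer and a 0.44% soft-agar top layer of tumor cells (≤1 × 10^5/plate) in Fishers-CMRL-1066 with 12% horse serum. Plates were incubated 6-10 days and the inhibition zone was measured by microscope; 200 zone units = 6 mm.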
# Homo sapiens [2] = species: Homo sapiens; experiment: Cytotoxicity was evaluated against H125 human solid tumor at 500 ug/disk.; assay type: functional; method in brief: as §1
# L1210 [3] = experiment: Cytotoxicity was evaluated against L1210 leukemia cell line at 500 ug/disk.; assay type: functional, Mus musculus; method in brief: as §1
# [4] = Cytotoxicity was evaluated against low malignancy line at 500 ug/disk.; assay type: functional; method in brief: as §1
# L1210 [5] = experiment: Inhibitory activity against murine leukemia L1210 cells; assay type: functional, cell-based; settings: Mus musculus
# PO3 [6] = experiment: Cytotoxicity was evaluated against PO3 cell line at 1000 ug/disk.
# Mus musculus [7] = species: Mus musculus; experiment: Concentration that reduces Friend murine leukemia virus titer by 50%; assay type: functional, organism-based
# Method in brief: (§2)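 SC-1 cells (1 × 10^4/well) were pretreated with polybrene, infected 2 h at 37 °C with F-MuLV or R-MuLV in EMEM-5 with 8 µg/mL polybrene, washed, and refed with analogue for 72 h. They were then UV-irradiated and overlaid with XC cells (2 × 10^5) for 48 h, fixed and stained with crystal violet. Multinucleated cells were counted and EC50 was taken by linear regression versus untreated cultures.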
# [8] = Inhibition of incorporation of labeled precursor into macromolecules of noninfected SC-1 cells with the compound at a concentration 300 uM determined against leucine.; assay type: functional
# Method in brief: (§3)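 SC-1 cells seeded in 24-well trays at 1 × 10^4 cells/mL, incubated overnight at 37 °C, then exposed to analogue for 72 h at 37 °C. Labeled thymidine (2.5 µCi), [3H-5,6]uridine or [3H-4,5]leucine was added. After 4 h, cells were washed with cold PBS, lysed in 1% SDS/0.01 M EDTA/0.01 M Tris pH 7.7, and lysates were dried on GF/B filters. Result given as % of untreated incorporation.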
# [9] = Inhibition of incorporation of labeled precursor into macromolecules of noninfected SC-1 cells with the compound at a concentration 300 uM determined against thymidine; assay type: functional; method in brief: as §3
# [10] = Inhibition of incorporation of labeled precursor into macromolecules of noninfected SC-1 cells with the compound at a concentration 300 uM determined against uridine.; assay type: functional; method in brief: as §3
# [11] = Inhibition of incorporation of labeled precursor into macromolecules of noninfected SC-1 cells with the compound at a concentration 100 uM determined against leucine.; assay type: functional
# Method in brief: (§4)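 Noninfected SC-1 cells were incubated with analogue as in the cytotoxicity setup, and [3H]thymidine, [3H]uridine or [3H]leucine was added. After 4 h, wells were washed with ice-cold PBS and cells were lysed in 1% SDS, 0.01 M EDTA, 0.01 M Tris pH 7.7. Lysates were dried on glass-fiber filters, and label is expressed as percent of incorporation in untreated cells.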
# [12] = Inhibition of incorporation of labeled precursor into macromolecules of noninfected SC-1 cells with the compound at a concentration 100 uM determined against thymidine; assay type: functional; method in brief: as §4
# [13] = Inhibition of incorporation of labeled precursor into macromolecules of noninfected SC-1 cells with the compound at a concentration 100 uM determined against uridine.; assay type: functional; method in brief: as §4
# Mus musculus [14] = species: Mus musculus; experiment: Cytotoxicity was evaluated; assay type: functional
# Method in brief: (§5)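 SC-1 cells (1 × 10^4 cells/mL) were seeded, incubated overnight at 37 °C, refed with EMEM-10 and given diluted analogue in triplicate for 72 h at 37 °C. Cells were trypsinized and counted in a Coulter counter. The mean of three wells gave percent of control count, and IC50 was calculated by linear regression.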
# Mus musculus [15] = species: Mus musculus; experiment: Concentration that reduces Rauscher murine leukemia virus titer by 50%; assay type: functional, organism-based; method in brief: as §2
# [16] = Selectivity index is the ratio of IC50 to EC50 of F-MuLV.; assay type: functional
# [17] = Selectivity index which is the ratio of IC50 to EC50 of R-MuLV.; assay type: functional
# Homo sapiens [18] = species: Homo sapiens; experiment: Cytotoxicity was evaluated against C116 human solid tumor at 500 ug/disk.; assay type: functional; method in brief: as §1
# L1210 [19] = experiment: Cytotoxicity was evaluated against L1210 leukemia cell line at 1000 ug/disk.; assay type: functional, Mus musculus; method in brief: as §1
# Mus musculus [20] = species: Mus musculus; experiment: Cytotoxicity was evaluated and represented as IC50.; assay type: functional; method in brief: as §5
# [21] = Cytotoxicity was evaluated against low malignancy line at 1000 ug/disk.; assay type: functional; method in brief: as §1
# PO3 [22] = experiment: Cytotoxicity was evaluated against PO3 cell line at 1000 ug/disk.; assay type: functional, Mus musculus; method in brief: as §1
# [23] = Cytotoxicity was evaluated against CO9 solid tumor of mouse at 500 ug/disk.; assay type: functional; method in brief: as §1
# Homo sapiens [24] = species: Homo sapiens; experiment: Cytotoxicity was evaluated against PO1 human solid tumor at 500 ug/disk.; assay type: functional; method in brief: as §1
# Homo sapiens [25] = species: Homo sapiens; experiment: Cytotoxicity was evaluated against C116 human solid tumor at 1000 ug/disk.; assay type: functional; method in brief: as §1
# MC-38 [26] = experiment: Cytotoxicity was evaluated against C38 solid tumor of mouse at 1000 ug/disk.; assay type: functional; method in brief: as §1
smiles,measurement,setting,value
Nc1ncnc2c1ncn2CC#CCCl,Cytotoxicity,MC-38 [1],950
same,Cytotoxicity,Homo sapiens [2],900
same,Cytotoxicity,L1210 [3],930
same,Cytotoxicity,[4],950
same,IC50,L1210 [5],90 µM
same,Cytotoxicity,PO3 [6],520
Nc1nc(O)c2ncn(C/C=C/CO)c2n1,IC50,L1210 [5],200 µM
Nc1ncnc2c1ncn2C/C=C/CCl,Cytotoxicity,MC-38 [1],600
same,Cytotoxicity,L1210 [3],630
same,Cytotoxicity,[4],400
same,IC50,L1210 [5],45 µM
Nc1ccn(C/C=C\CO)c(=O)n1,IC50,L1210 [5],> 1000 µM
NC1=NC(Cl)c2c(ncn2CC#CCCl)N1 (stereo not drawn),IC50,L1210 [5],39 µM
NC1=NC(Cl)c2c(ncn2C/C=C/CCl)N1 (stereo not drawn),Cytotoxicity,MC-38 [1],700
same,Cytotoxicity,L1210 [3],800
same,Cytotoxicity,[4],600
same,IC50,L1210 [5],39 µM
Cc1cn(CC#CCCl)c(=O)[nH]c1=O,Cytotoxicity,MC-38 [1],630
same,Cytotoxicity,L1210 [3],520
same,Cytotoxicity,[4],610
same,IC50,L1210 [5],140 µM
Nc1ccn(C=C=CCO)c(=O)n1,EC50,Mus musculus [7],8.1 µM
same,Precursor inhibition,[8],75%
same,Precursor inhibition,[9],67%
same,Precursor inhibition,[10],51%
same,IC50,L1210 [5],560 µM
same,Precursor inhibition,[11],91%
same,Precursor inhibition,[12],89%
same,Precursor inhibition,[13],75%
same,IC50,Mus musculus [14],489 µM
same,EC50,Mus musculus [15],11.5 µM
same,SI,[16],60.4
same,SI,[17],42.5
NC1=NC(N)c2c(ncn2C=C=CCO)N1 (stereo not drawn),Cytotoxicity,Homo sapiens [18],200
same,Cytotoxicity,MC-38 [1],180
same,EC50,Mus musculus [7],118 µM
same,Cytotoxicity,L1210 [19],150
same,Cytotoxicity,[4],40
same,IC50,L1210 [5],60 µM
same,IC50,Mus musculus [14],255 µM
same,EC50,Mus musculus [15],118 µM
same,SI,[16],2.2
same,SI,[17],2.2
NC(=O)c1ncn([C@@H]2O[C@H](CO)[C@@H](O)[C@H]2O)n1 [RIBAVIRIN],EC50,Mus musculus [7],8.3 µM
same,IC50,Mus musculus [14],52 µM
same,EC50,Mus musculus [15],32.1 µM
same,SI,[16],6.3
same,SI,[17],1.6
NC1=NC(N)c2c(ncn2CC#CCO)N1 (stereo not drawn),IC50,L1210 [5],200 µM
O=C(O)P(=O)(O)O [FOSCARNET],EC50,Mus musculus [7],110 µM
same,IC50,Mus musculus [20],1000 µM
same,EC50,Mus musculus [15],42.8 µM
same,SI,[16],9.1
same,SI,[17],23.4
Cc1cn(C=C=CCO)c(=O)nc1N,Cytotoxicity,Homo sapiens [18],500
same,Cytotoxicity,MC-38 [1],520
same,Cytotoxicity,[21],550
same,Cytotoxicity,L1210 [19],500
same,IC50,L1210 [5],620 µM
Cc1cn([C@H]2C[C@H](N=[N+]=[N-])[C@@H](CO)O2)c(=O)[nH]c1=O [ZIDOVUDINE],EC50,Mus musculus [7],0.035 µM
same,IC50,Mus musculus [14],594 µM
same,EC50,Mus musculus [15],0.046 µM
same,SI,[16],17000
same,SI,[17],12900
Nc1nc(O)c2ncn(CC#CCO)c2n1,Cytotoxicity,L1210 [19],220
same,IC50,L1210 [5],210 µM
same,Cytotoxicity,PO3 [22],210
Cc1cn(CC#CCO)c(=O)[nH]c1=O,IC50,L1210 [5],> 500 µM
Nc1ccn([C@H]2CC[C@@H](CO)O2)c(=O)n1 [ZALCITABINE],EC50,Mus musculus [7],23 µM
same,IC50,Mus musculus [14],> 100 µM
same,EC50,Mus musculus [15],13.8 µM
same,SI,[16],> 4.4
same,SI,[17],> 7.3
Nc1ccn(C/C=C/CO)c(=O)n1,IC50,L1210 [5],> 550 µM
O=c1[nH]c(=O)n2c3c1ncn3CC=CC2,IC50,L1210 [5],> 1000 µM
Nc1ncnc2c1ncn2/C=C\CCO,EC50,Mus musculus [7],194 µM
same,IC50,L1210 [5],200 µM
same,IC50,Mus musculus [14],> 300 µM
same,EC50,Mus musculus [15],160 µM
same,SI,[16],> 1.6
same,SI,[17],> 1.9
Cc1cn(C/C=C\CO)c(=O)[nH]c1=O,IC50,L1210 [5],> 1000 µM
Nc1nc(O)c2ncn(C/C=C\CO)c2n1,IC50,L1210 [5],680 µM
Cc1cn(C=C=CCO)c(=O)[nH]c1=O,IC50,L1210 [5],100 µM
Nc1ncnc2c1ncn2C/C=C/CO,IC50,L1210 [5],125 µM
Nc1ccn([C@@H]2O[C@H](CO)[C@@H](O)[C@@H]2O)c(=O)n1 [CYTARABINE],IC50,L1210 [5],0.08 µM
N=c1ncn2c3c1ncn3CC=CC2,IC50,L1210 [5],> 1000 µM
Nc1ncnc2c1ncn2CCCCCl,IC50,L1210 [5],> 440 µM
Nc1ncnc2c1ncn2[C@H]1CC[C@@H](CO)O1,EC50,Mus musculus [7],1 µM
same,IC50,Mus musculus [14],83.8 µM
same,EC50,Mus musculus [15],2.6 µM
same,SI,[16],83.8
same,SI,[17],32.2
Nc1nc(O)c2ncn(C3C=CCO3)c2n1 (stereo not drawn),IC50,L1210 [5],> 350 µM
Nc1ccn(CC#CCO)c(=O)n1,IC50,L1210 [5],> 550 µM
Nc1ncnc2c1ncn2/C=C/CCO,EC50,Mus musculus [7],127 µM
same,IC50,L1210 [5],100 µM
same,IC50,Mus musculus [14],304 µM
same,EC50,Mus musculus [15],181 µM
same,SI,[16],2.4
same,SI,[17],1.7
Nc1nc(O)c2ncn(C=C=CCO)c2n1,IC50,L1210 [5],> 350 µM
Nc1ncnc2c1ncn2C=C=CCO,EC50,Mus musculus [7],124 µM
same,Cytotoxicity,L1210 [19],160
same,Precursor inhibition,[8],79%
same,Precursor inhibition,[9],46%
same,Precursor inhibition,[10],105%
same,IC50,L1210 [5],150 µM
same,Precursor inhibition,[11],94%
same,Precursor inhibition,[12],80%
same,Precursor inhibition,[13],107%
same,IC50,Mus musculus [14],168 µM
same,EC50,Mus musculus [15],87.3 µM
same,SI,[16],1.4
same,SI,[17],1.9
same,Cytotoxicity,PO3 [6],0
Cc1cn(C/C=C\CCl)c(=O)[nH]c1=O,Cytotoxicity,[23],320
same,Cytotoxicity,L1210 [3],610
same,Cytotoxicity,[4],400
same,IC50,L1210 [5],46 µM
same,Cytotoxicity,Homo sapiens [24],550
Nc1ncnc2c1ncn2C=C=CCCl,Cytotoxicity,Homo sapiens [18],300
same,Cytotoxicity,MC-38 [1],400
same,Cytotoxicity,Homo sapiens [2],300
same,Cytotoxicity,L1210 [3],280
same,Cytotoxicity,[4],280
same,IC50,L1210 [5],45 µM
same,Cytotoxicity,PO3 [6],300
Nc1ccn(C/C=C/CCl)c(=O)n1,Cytotoxicity,L1210 [3],520
same,Cytotoxicity,[4],370
same,IC50,L1210 [5],50 µM
same,Cytotoxicity,PO3 [6],550
Nc1ncnc2c1ncn2C1C=CCO1 (stereo not drawn),Cytotoxicity,Homo sapiens [25],460
same,Cytotoxicity,MC-38 [26],400
same,Cytotoxicity,[21],500
same,Cytotoxicity,L1210 [19],520
same,IC50,L1210 [5],> 500 µM
same,Cytotoxicity,PO3 [22],320
